Reference: ChEMBL document CHEMBL1140638, “Kipukasins, nucleoside derivatives from Aspergillus versicolor” (2007)
Activity calls are given as the source filed them. The rule behind the calls is not given here.

Assays:
Aspergillus flavus = assay: Antifungal activity against Aspergillus flavus NRRL 6541 at 200 ug/disk; type: functional, organism-based
Candida albicans = assay: Antifungal activity against Candida albicans ATCC 14053 at 200 ug/disk; type: functional, organism-based
Bacillus subtilis = assay: Antibacterial activity against Bacillus subtilis at 100 ug/disk; type: functional
Method in brief: (§1)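 Disk diffusion assay with 100 μg of compound per disk. Strains used were Staphylococcus aureus ATCC 29213 and Bacillus subtilis ATCC 6051. The read-out was the diameter of the zone of inhibition in mm.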

Staphylococcus aureus = assay: Antibacterial activity against Staphylococcus aureus ATCC 29213 at 100 ug/disk; type: functional; method in brief: as §1
Fusarium verticillioides = assay: Antifungal activity against Fusarium verticillioides NRRL 25457 at 200 ug/disk; type: functional, organism-based

| Structure (SMILES) | Activity (Aspergillus flavus) | Activity (Candida albicans) | Activity (Bacillus subtilis) | Activity (Staphylococcus aureus) | Activity (Fusarium verticillioides) | zone of inhibition at 100 µg/disc (Staphylococcus aureus; read-out: IZ) | zone of inhibition at 100 µg/disc (Bacillus subtilis; read-out: IZ) |
| --- | --- | --- | --- | --- | --- | --- | --- |
| COc1cc(C)c(C(=O)O[C@@H]2[C@H](O)[C@@H](CO)O[C@H]2n2ccc(=O)[nH]c2=O)c(OC)c1 | inactive | inactive | inactive | inactive | inactive | – | – |
| COc1cc(O)cc(C)c1C(=O)O[C@H]1[C@@H](O)[C@H](n2ccc(=O)n(C)c2=O)O[C@@H]1CO | inactive | inactive | inactive | inactive | inactive | – | – |
| COc1cc(O)cc(C)c1C(=O)O[C@H]1[C@@H](OC(C)=O)[C@H](n2ccc(=O)n(C)c2=O)O[C@@H]1CO | inactive | inactive | inactive | inactive | inactive | – | – |
| COc1cc(C)c(C(=O)O[C@H]2[C@@H](OC(C)=O)[C@H](n3ccc(=O)[nH]c3=O)O[C@@H]2CO)c(OC)c1 | inactive | inactive | – | – | inactive | 18 mm | – |
| COc1cc(C)c(C(=O)O[C@H]2[C@@H](OC(C)=O)[C@H](n3ccc(=O)[nH]c3=O)O[C@@H]2CO)c(O)c1 | inactive | inactive | inactive | inactive | inactive | – | – |
| COc1cc(O)cc(C)c1C(=O)O[C@H]1[C@@H](OC(C)=O)[C@H](n2ccc(=O)[nH]c2=O)O[C@@H]1CO | inactive | inactive | – | – | inactive | – | 12 mm |
| COc1cc(C)c(C(=O)O[C@H]2[C@@H](O)[C@H](n3ccc(=O)[nH]c3=O)O[C@@H]2CO)c(OC)c1 | inactive | inactive | inactive | inactive | inactive | – | – |
